According to ChEMBL document CHEMBL3632562, “Diethylstilbestrol-scaffold-based pregnane X receptor modulators” (Eur J Med Chem, 2015):
Active and inactive are the calls of the source. No cut-off for these calls is given here.

How the values were obtained:
[1] = molecular target: T1, Nuclear receptor subfamily 1 group I member 2 (Homo sapiens, UniProt O75469); assay: Antagonist activity against PXR in human HepG2 cells assessed as inhibition of rifaximin-induced CYP3A4 gene expression at 25 uM after 18 hrs by quantitative real-time PCR analysis; assay type: cell-based; conditions: hepg2, 18 h
T1 sequence (O75469 whole entry): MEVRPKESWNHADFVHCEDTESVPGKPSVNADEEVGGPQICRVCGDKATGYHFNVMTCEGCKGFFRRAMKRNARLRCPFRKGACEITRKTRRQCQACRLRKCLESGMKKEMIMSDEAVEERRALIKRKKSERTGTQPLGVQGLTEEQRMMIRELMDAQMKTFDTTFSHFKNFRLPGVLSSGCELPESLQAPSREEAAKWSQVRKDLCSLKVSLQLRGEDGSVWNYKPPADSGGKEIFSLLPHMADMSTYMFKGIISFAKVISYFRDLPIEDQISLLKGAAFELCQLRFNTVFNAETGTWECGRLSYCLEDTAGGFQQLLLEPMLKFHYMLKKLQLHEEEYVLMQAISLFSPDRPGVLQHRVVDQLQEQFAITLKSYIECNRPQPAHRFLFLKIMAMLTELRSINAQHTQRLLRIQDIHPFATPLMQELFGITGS

[2] = molecular target: T1, Nuclear receptor subfamily 1 group I member 2; assay: Antagonist activity at full length human PXR transfected in human HepG2 cells assessed as reduction in rifaximin-induced receptor transactivation at 50 uM after 18 hrs by luciferase reporter assay; assay type: cell-based; conditions: hepg2, 18 h
Summary of the method: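 HepG2 (5 × 10⁴ cells/well, MEM/10% FBS) transiently transfected with full-length human PXR, RXR, PXRE-luciferase reporter and Renilla vectors, then treated 18 h with rifaximin (10 μM) plus compound (50 μM). Luciferase read-out normalised as RLU/Renilla RRU; p < 0.05 significance.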

[3] = molecular target: T1, Nuclear receptor subfamily 1 group I member 2; assay: Antagonist activity at full length human PXR transfected in human HepG2 cells assessed as reduction in rifaximin-induced receptor transactivation after 18 hrs by luciferase reporter assay; assay type: cell-based; conditions: for inhibition (INH): human, hepg2, 18 h
Summary of the method: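 Rifaximin-stimulated (10 μM) HepG2 transiently co-transfected with 75 ng pSG5-hPXRT1, 75 ng pSG5-RXR, 250 ng pGL3(henance)PXRE reporter and 100 ng pGL4.70-Renilla, then co-treated 18 h with compound at 10, 25 and 50 μM. Firefly luciferase RLU divided by Renilla RRU to normalise transfection efficiency; IC50 taken from concentration-response curve.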

[4] = molecular target: T1, Nuclear receptor subfamily 1 group I member 2; assay: Activity at PXR in human HepG2 cells assessed as up regulation of rifaximin-induced PXR gene expression at 25 uM after 18 hrs by quantitative real-time PCR analysis; conditions: hepg2, 18 h
[5] = molecular target: T1, Nuclear receptor subfamily 1 group I member 2; assay: Transactivation of full length human PXR transfected in human HepG2 cells after 18 hrs by luciferase reporter assay relative to rifaximin; assay type: cell-based
Summary of the method: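 In HepG2 transfected with hPXR, RXR, PXRE-luciferase and Renilla plasmids, cells were exposed 18 h to compound at 10 μM, or at 10, 25 and 50 μM for EC50 determination, alongside rifaximin (10 μM) as reference agonist. Firefly signal normalised to Renilla.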

HepG2 [6] = assay: Up regulation of full length PXR expression in human HepG2 cells at 10 uM after 18 hrs by quantitative real-time PCR analysis; assay type: functional, cell-based
HepG2 [7] = assay: Toxicity in human HepG2 cells expressing human full-length PXR assessed as reduction in cell viability at 50 uM; assay type: cell-based; conditions: hepg2, 50 µM
[8] = molecular target: T1, Nuclear receptor subfamily 1 group I member 2; assay: Antagonist activity at PXR (unknown origin)
[9] = Solubility of the compound; assay type: physicochemical
[10] = molecular target: T1, Nuclear receptor subfamily 1 group I member 2; assay: Transactivation of PXR in human HepG2 cells assessed as up regulation of CYP3A4 gene expression at 10 uM after 18 hrs by quantitative Real-time PCR analysis; assay type: cell-based; conditions: hepg2, 18 h

Structure (SMILES): CC/C(=C(/CC)c1ccc(O)cc1)c1ccc(O)cc1 [DIETHYLSTILBESTROL]
- inhibition (INH) [1]: Active
- inhibition (INH) [2]: Active
- IC50 [3]: 14.6 µM
- inhibition (INH) [3]: Dose-dependent effect
- Activity [4]: Active

Structure (SMILES): CO[C@H]1/C=C/O[C@@]2(C)Oc3c(C)c(O)c4c(O)c(c5c(nc6cc(C)ccn65)c4c3C2=O)NC(=O)/C(C)=C\C=C\[C@H](C)[C@H](O)[C@@H](C)[C@@H](O)[C@@H](C)[C@H](OC(C)=O)[C@@H]1C [RIFAXIMIN]
- EC50 [5]: 11.2 µM
- Activity (HepG2 [6]): Active

Structure (SMILES): CC/C(=C(/CC)c1ccc(OCCCCO)cc1)c1ccc(OCCCCO)cc1
- Activity (HepG2 [7]): Toxic

Structure (SMILES): CC/C(=C(/CC)c1ccc(OCCOS(=O)(=O)[O-])cc1)c1ccc(OCCOS(=O)(=O)[O-])cc1.[Na+].[Na+]
- inhibition (INH) [2]: Not Active

Structure (SMILES): CC/C(=C(/CC)c1ccc(OCCCO)cc1)c1ccc(OCCCO)cc1
- Activity (HepG2 [7]): Toxic

Structure (SMILES): CC/C(=C(/CC)c1ccc(OCCCOC(C)=O)cc1)c1ccc(OCCCOC(C)=O)cc1
- inhibition (INH) [2]: Active

Structure (SMILES): Cc1cc(-c2onc(C)c2C(=O)Sc2ccccc2)no1
- IC50 [8]: 0.85 µM

Structure (SMILES): CC/C(=C(/CC)c1ccc(OCCCCOS(=O)(=O)[O-])cc1)c1ccc(OCCCCOS(=O)(=O)[O-])cc1.[Na+].[Na+]
- inhibition (INH) [2]: Not Active

Structure (SMILES): CC/C(=C(/CC)c1ccc(OCCCCOC(C)=O)cc1)c1ccc(OCCCCOC(C)=O)cc1
- solubility [9]: Insoluble

Structure (SMILES): CC/C(=C(/CC)c1ccc(OCCO)cc1)c1ccc(OCCO)cc1
- inhibition (INH) [1]: Active
- inhibition (INH) [2]: Active
- IC50 [3]: 27.4 µM
- inhibition (INH) [3]: Dose-dependent effect
- Activity [4]: Active

Structure (SMILES): CC/C(=C(/CC)c1ccc(OC)cc1)c1ccc(OC)cc1
- EC50 [5]: 10.5 µM
- Activity (HepG2 [6]): Active
- Activity [10]: Active

Structure (SMILES): CC/C(=C(/CC)c1ccc(OCCOC(C)=O)cc1)c1ccc(OCCOC(C)=O)cc1
- inhibition (INH) [2]: Active

Structure (SMILES): CC/C(=C(/CC)c1ccc(OCCCOS(=O)(=O)[O-])cc1)c1ccc(OCCCOS(=O)(=O)[O-])cc1.[Na+].[Na+]
- inhibition (INH) [2]: Not Active

Structure (SMILES): CC/C(=C(/CC)c1ccc(OS(=O)(=O)[O-])cc1)c1ccc(OS(=O)(=O)[O-])cc1.[Na+].[Na+]
- inhibition (INH) [2]: Not Active
